The record followed here is ChEMBL document CHEMBL3244228, “Synthesis and biological properties of 2-, 5-, and 6-fluoronorepinephrines” (J Med Chem, 1979).

Assay [1] is described as follows: Agonist activity at beta-adrenergic receptor in Hartley guinea pig ileum assessed as maximal relaxation. Format: tissue-based. To be noted: Cavia porcellus.
Assay [2] is described as follows: Agonist activity at alpha-adrenergic receptor in Hartley guinea pig aorta assessed as maximal contraction. It counts as tissue-based, Cavia porcellus. Summed up:
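Aortic strip from 250-300 g male Hartley guinea pigs, in 10 mL Tyrode's solution at 37 °C aerated with 95% O2/5% CO2. Full concentration range, 0.1 to 100 μM. Response is percent of maximal contraction (largest contraction per dose relative to the maximum for (±)-NE). EC50 ± SD estimated from eight dose-response curves.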

The nature of assay [3]: Agonist activity at beta-adrenergic receptor in Hartley guinea pig atria assessed as maximal increase in contraction rate. Details: species or system Cavia porcellus. Summed up:
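Atria from 250-300 g male Hartley guinea pigs, bathed in 10 mL Tyrode's at 37 °C under 95% O2/5% CO2, dosed at 0.1 to 100 μM. Contraction rate read 60 s after each dose against the pre-experiment rate and expressed as percent of the maximal increase given by (±)-NE. EC50 ± SD from eight dose-response curves.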

The target of assay [4] is Adrenergic receptor alpha. Briefly: Agonist activity at alpha-adrenergic receptor in Sprague-Dawley rat cerebral cortex assessed as [3H]cAMP accumulation by liquid scintillation spectroscopy in presence of propranolol. It counts as functional, tissue-based. Summed up:
(§1)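 Male Sprague-Dawley rat cerebral cortical slices (260 μm, cross-chopped) are preincubated 15 min in Krebs-Ringer bicarbonate glucose buffer, labelled 40 min at 37 °C with adenine (30 μM) plus [3H]adenine, then equilibrated 5 min. Amines are applied at 1 to 100 μM for 10 min, with propranolol 10 μM for α responses and phentolamine 10 μM for β responses. Cyclic [3H]AMP is isolated from TCA extracts on a double column, corrected for carrier recovery and reported as percent conversion. EC50 from six dose-response curves.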

The target in assay [5] is Adrenergic receptor alpha. Nature of the assay: Displacement of [3H]WB4101 from alpha-adrenergic receptor in Sprague-Dawley rat cerebral cortical membrane.
The species entered for assay [6] is Cavia porcellus. Nature of the assay: Agonist activity at alpha-adrenergic receptor in Hartley guinea pig aorta assessed as maximal contraction in presence of alpha-adrenergic receptor antagonist phentolamine. It counts as tissue-based.
Assay [7] is filed under the species Cavia porcellus. Nature of the assay: Agonist activity at alpha-adrenergic receptor in Hartley guinea pig aorta assessed as maximal contraction in presence of beta-adrenergic receptor antagonist propranolol. Format: tissue-based.
The species entered for assay [8] is Cavia porcellus. Briefly: Agonist activity at beta-adrenergic receptor in Hartley guinea pig atria assessed as maximal increase in contraction rate in presence of alpha-adrenergic receptor antagonist phentolamine.
Assay [9] is filed under the species Cavia porcellus. Briefly: Agonist activity at beta-adrenergic receptor in Hartley guinea pig atria assessed as maximal increase in contraction rate in presence of beta-adrenergic receptor antagonist propranolol.
Assay [10] deals with Adrenergic receptor alpha (Rattus norvegicus) (UniProt P15823+P23944+P43140+P22086+P19328+P22909). Briefly: Agonist activity at alpha-adrenergic receptor in Sprague-Dawley rat cerebral cortex assessed as [3H]cAMP accumulation by liquid scintillation spectroscopy in presence of propranolol and phentolamine. Format: functional, tissue-based.
Assay [11] concerns the target T1, Adrenergic receptor beta (Rattus norvegicus, UniProt P18090+P10608+P26255). Nature of the assay: Agonist activity at beta-adrenergic receptor in Sprague-Dawley rat cerebral cortex assessed as [3H]cAMP accumulation by liquid scintillation spectroscopy in presence of phentolamine. Format: functional, tissue-based. Summed up:
as §1

Assay [12] addresses T1, Adrenergic receptor beta. Nature of the assay: Displacement of [3H]dihydroalprenolol from beta-adrenergic receptor in Sprague-Dawley rat cerebral cortical membrane.

Structures are written as SMILES. Active and inactive are the calls of the source. The calls are words filed in the database; no cut-off is given here.

On to `NCC(O)c1ccc(O)c(O)c1` (configuration not stated), for which the EC50 in [1] is 15.6 µM; in assay [2] it was 2.6 µM; in [3] it was 0.7 µM.
Consider `Cl.NCC(O)c1cc(O)c(O)cc1F` (racemic), for which the EC50 was 2.5 µM in assay [2], 72 µM in assay [3], 5 µM in [4] and 3 µM in [5]. In addition, the result (in the assay listed under Cavia porcellus [6]; in the assay listed under Cavia porcellus [9]; in assay [10]) was inactive. Moreover, the outcome in the assay listed under Cavia porcellus [7] and in the assay filed under Cavia porcellus [8] was Active.
As to `Cl.NCC(O)c1ccc(O)c(O)c1F` (racemic), the EC50 in assay [2] is 110 µM; in [3], 0.6 µM; in [4] it was over 100 µM; in assay [5], over 100 µM. Further, the outcome in the assay filed under Cavia porcellus [6] and in the assay listed under Cavia porcellus [9] was inactive. Also, the result (in the assay filed under Cavia porcellus [7]; in the assay filed under Cavia porcellus [8]; in assay [10]) was Active.
On to `Cl.NCC(O)c1cc(O)c(O)c(F)c1` (racemic), for which the half-maximal effective concentration (EC50) in [1] came out at 44 µM; in assay [2], 2.4 µM; in [3], 0.11 µM; in assay [4] it was 5 µM; at Adrenergic receptor beta [11] it was 2 µM; in assay [5] it was 15 µM. The same molecule had an EC50 on Adrenergic receptor beta [12] of 4 µM. Also, the result in the assay filed under Cavia porcellus [6] and in the assay filed under Cavia porcellus [9] was inactive. In addition, the result in the assay filed under Cavia porcellus [7] and in the assay filed under Cavia porcellus [8] was Active.
